Results on 5 molecules are retold here after ChEMBL document CHEMBL4043092, “Neuroprotective and Antineuroinflammatory Effects of Hydroxyl-Functionalized Stilbenes and 2-Arylbenzo[b]furans” (J Med Chem, 2017).

For test [1], the system named is Cortical neurone. Briefly: Neuroprotective activity against glutamate-induced cell death in Sprague-Dawley rat 10 days old neonatal primary cortical neurons assessed as increase in cell viability pretreated for 2 hrs followed by 30 uM glutamate addition measured after 24 hrs by MTT assay. The test is classed as functional, cell-based. The method, boiled down:
(§1)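 Cortical neurons pretreated 2 h with vehicle (0.1% DMSO) or compound at maximum nontoxic concentration. Then exposed at DIV5 to fibrillar Aβ25–35 (10 μM, 48 h) or at DIV10 to glutamate (30 μM, 24 h). MTT 0.5 mg/mL for 1 h, formazan dissolved in DMSO, OD read at 600 nm. Mean ± SD of three independent experiments.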

The test system of test [2] is Mus musculus. Kind of test: Antialzheimer activity in APPswe/PSEN1dE9 double transgenic C57BL/6J mouse model of Alzheimer's disease assessed as decrease in number of unshredded nestlets at 30 mg/kg/day administered via oral gavage over 60 days by nesting test.
Test [3] has as its system Cortical neurone. Kind of test: Neuroprotective activity against fibril amyloid beta (25 to 35)-induced cell death in Sprague-Dawley rat 5 days old neonatal primary cortical neuron assessed as inhibition of fibril amyloid beta (25 to 35)-induced decrease in tau protein level at 50 uM pretreated for 2 hrs followed by 10 uM fibril amyloid beta (25 to 35) addition measured after 48 hrs by fluorescein isothiocyanate dye-based immunocytochemistry analysis. The test is classed as functional. The method, boiled down: (§2)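 Cortical neurons at DIV5 (fibrillar Aβ25–35 10 μM, 48 h) or DIV10 (glutamate 30 μM, 24 h), after 2 h with 50 μM compound. Fixed in 4% paraformaldehyde, permeabilized with Triton X-100, blocked with donkey serum. Stained with anti-MAP2 and anti-tau (1:100, overnight at 4 °C), then FITC and RRX secondaries. Integrated density relative to vehicle. Mean ± SEM, n=3.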

Test [4] concerns Cortical neurone. Kind of test: Neuroprotective activity against glutamate-induced cell death in Sprague-Dawley rat 10 days old neonatal primary cortical neurons assessed as cell death at maximum non toxic concentration pretreated for 2 hrs followed by 30 uM glutamate addition measured after 24 hrs by MTT assay (reference value: 41.22 +/- 3.40%). Type of test: functional. Background: Formazan colour is commonly taken as a measure of viable cells.

Test [5] has as its system Cortical neurone. Briefly: Neuroprotective activity against glutamate-induced cell death in Sprague-Dawley rat 10 days old neonatal primary cortical neuron assessed as inhibition of glutamate-induced decrease in MAP2 level at 50 uM pretreated for 2 hrs followed by 30 uM glutamate addition measured after 24 hrs by fluorescein isothiocyanate dye-based immunocytochemistry analysis. The test is classed as functional. The method, boiled down: as §2

The subject of test [6] is Cortical neurone. Kind of test: Neuroprotective activity against glutamate-induced cell death in Sprague-Dawley rat 10 days old neonatal primary cortical neuron assessed as inhibition of glutamate-induced decrease in tau level at 50 uM pretreated for 2 hrs followed by 30 uM glutamate addition measured after 24 hrs by fluorescein isothiocyanate dye-based immunocytochemistry analysis. The test is classed as functional. The method, boiled down: as §2

The nature of test [7]: Antioxidant activity assessed as ABTS radical cation scavenging activity by measuring trolox equivalents by spectrophotometric analysis. The test is classed as functional.
Test [8] has as its system Cortical neurone. Briefly: Neuroprotective activity against fibril amyloid beta (25 to 35)-induced cell death in Sprague-Dawley rat 5 days old neonatal primary cortical neurons assessed as increase in cell viability pretreated for 2 hrs followed by 10 uM fibril amyloid beta (25 to 35) addition measured after 48 hrs by MTT assay. Type of test: functional, cell-based. The method, boiled down:
as §1

Test [9] is described as follows: Anti-inflammatory activity in Sprague-Dawley rat primary mixed glial cells assessed as inhibition of LPS-induced NO production at 50 uM pretreated for 2 hrs followed by LPS addition measured after 48 hrs by Griess assay (reference value: 100%). Type of test: functional, Primary glial cell. On the set-up: scale not given: the % may be the effect or the level left. (In general: Griess reagent forms a coloured azo dye with nitrite.)

Test [10] concerns Cortical neurone. Kind of test: Neuroprotective activity against fibril amyloid beta (25 to 35)-induced cell death in Sprague-Dawley rat 5 days old neonatal primary cortical neuron assessed as increase in cell viability at 50 uM pretreated for 2 hrs followed by 10 uM fibril amyloid beta (25 to 35) addition measured after 48 hrs by calcein AM dye-based confocal laser scanning microscopic analysis. The test is classed as functional. The method, boiled down:
(§3)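 Rat pup cortical neurons in Neurobasal/B27, given 5 μM cytosine arabinoside for 1 day. Used at DIV5 for Aβ25–35 fibrils (aged 1 week at 37 °C; 10 μM, 48 h) or DIV10 for glutamate (30 μM, 24 h), after 2 h with 50 μM compound or 0.1% DMSO. Cells loaded with 1 μM calcein AM and ethidium homodimer-1 for 30 min at room temperature, imaged by confocal microscopy. Live-cell count and integrated density expressed relative to vehicle. Mean ± SEM, n=3.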

Test [11] concerns Cortical neurone. Briefly: Neuroprotective activity against glutamate-induced cell death in Sprague-Dawley rat 10 days old neonatal primary cortical neuron assessed as increase in cell viability at 50 uM pretreated for 2 hrs followed by 30 uM glutamate addition measured after 24 hrs by calcein AM dye-based confocal laser scanning microscopic analysis. The test is classed as functional. The method, boiled down:
as §3

A further test has as its target Cytochrome P450 3A4 (Homo sapiens, UniProt P08684). Kind of test: Inhibition of CYP3A4 in human liver microsomes. The test is classed as ADME.
Test [12] deals with Cortical neurone. Briefly: Neuroprotective activity against fibril amyloid beta (25 to 35)-induced cell death in Sprague-Dawley rat 5 day old neonatal primary cortical neurons assessed as cell death at maximum non toxic concentration pretreated for 2 hrs followed by 10 uM fibril amyloid beta (25 to 35) addition measured after 48 hrs by MTT assay (reference value: 39.20 +/- 0.88%). The test is classed as functional. The method, boiled down: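 Rat cortical neurons from pups, papain-dissociated, cytosine arabinoside (5 μM, 1 day) to remove non-neuronal cells, used at DIV5. Vehicle 0.1% DMSO or compound pretreatment before fAβ25–35 (aged 1 week at 37 °C). Viability by MTT reduction: 0.5 mg/mL for 1 h, formazan dissolved in DMSO, OD600. Mean ± SD of three independent experiments.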

Test [13] can be described thus: Anti-inflammatory activity in Sprague-Dawley rat primary mixed glial cells assessed as inhibition of LPS-induced NO production pretreated for 2 hrs followed by LPS addition measured after 48 hrs by Griess assay. The test is classed as functional, cell-based. As to conditions: Glial cell. The method, boiled down: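 Mixed cortical glia kept 3 days in DMEM/F12 with 10% FBS, medium changed, 4 more days, then 9 days in Neurobasal/B27 (16 days total). Cultures activated 2 days after medium refresh with 100 ng/mL LPS for 48 h, with compound at maximum nontoxic concentration. Medium nitrite read by Griess reagent at 540 nm against NaNO2 standard. Mean ± SD, three independent experiments.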

The subject of test [14] is Mus musculus. Briefly: Antialzheimer activity in APPswe/PSEN1dE9 double transgenic C57BL/6J mouse model of Alzheimer's disease assessed as increase in nesting score at 30 mg/kg/day administered via oral gavage over 60 days by nesting test. Type of test: functional, organism-based. The method, boiled down:
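Female APP/PS1 C57BL/6J mice, 5 months old, given compound by oral gavage at 30 mg/kg/day for 60 days. Wild-type siblings received vehicle. Two nestlets (about 5 g) placed in the cage 1 h before the dark cycle. Nest score and unshredded nestlet weight recorded. Mean ± SD per group.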

For test [15], the system named is Cortical neurone. Briefly: Neuroprotective activity against fibril amyloid beta (25 to 35)-induced cell death in Sprague-Dawley rat 5 days old neonatal primary cortical neuron assessed as inhibition of fibril amyloid beta (25 to 35)-induced decrease in MAP2 level at 50 uM pretreated for 2 hrs followed by 10 uM fibril amyloid beta (25 to 35) addition measured after 48 hrs by fluorescein isothiocyanate dye-based immunocytochemistry analysis. Type of test: functional. The method, boiled down: as §2

The source made the active and inactive calls. The calls are words filed in the database; no cut-off is given here. Bounds are passed on as bounds.

Cytochrome P450 3A4, sequence (P08684 whole entry): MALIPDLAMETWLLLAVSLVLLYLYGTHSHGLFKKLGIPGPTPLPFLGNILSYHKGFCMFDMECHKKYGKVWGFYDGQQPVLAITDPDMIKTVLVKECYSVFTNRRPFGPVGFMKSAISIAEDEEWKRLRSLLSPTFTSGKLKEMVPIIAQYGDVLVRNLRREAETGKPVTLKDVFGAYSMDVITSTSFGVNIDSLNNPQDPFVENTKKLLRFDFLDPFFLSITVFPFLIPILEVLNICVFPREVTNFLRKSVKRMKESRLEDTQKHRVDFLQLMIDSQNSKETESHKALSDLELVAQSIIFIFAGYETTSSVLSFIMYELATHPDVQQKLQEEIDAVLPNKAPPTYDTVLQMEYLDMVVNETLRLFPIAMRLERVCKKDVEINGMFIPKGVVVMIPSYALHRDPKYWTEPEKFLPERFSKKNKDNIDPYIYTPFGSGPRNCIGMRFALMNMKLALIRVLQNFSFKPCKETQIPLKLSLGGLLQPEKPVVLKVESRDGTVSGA

`CCOC(=O)/C=C/c1ccc(/C=C/c2cc(O)c(O)c(O)c2)cc1`: the EC50 in the test on Cortical neurone [1] was greater than 50 µM; in the test on Cortical neurone [8], 40.9 µM; in test [13] it was 99.2 µM. The result in the test with Mus musculus [2] and in the test on Mus musculus [14] was inactive. Further, the inhibition result in the test with Cortical neurone [3] was “inactive”. For the same molecule, the Activity in the test with Cortical neurone [4] worked out at 28.05%; in test [7] it was 0.14 mMequiv; in test [9], 72.93%; with Cortical neurone [12] it was 19.23%. Besides, the inhibition entry with Cortical neurone [5] and in the test with Cortical neurone [6] was “Active” throughout. The result in the test on Cortical neurone [10] and in the test with Cortical neurone [11] was Active. On Cytochrome P450 3A4, this molecule registered an IC50 of 36.2 µM.
With `Oc1ccc(-c2cc3c(Br)ccc(O)c3o2)cc1O`, the EC50 in the test with Cortical neurone [1] was greater than 0.5 µM; in the test on Cortical neurone [8], 26.7 µM; in [13] it was greater than 100 µM. Moreover, in the test on Cortical neurone [3], the inhibition result was “inactive”. In the test on Cortical neurone [15], the inhibition entry is “Active”. Besides, the Activity was found to be 40.83% in the test with Cortical neurone [4], 0.12 mMequiv in test [7], 61.64% in test [9] and 4.11% with Cortical neurone [12]. For the same molecule, the result in the test with Cortical neurone [10] was Active.
Turning to `Oc1ccc(-c2cc3cc(Br)cc(O)c3o2)cc1O`, the half-maximal effective concentration (EC50) is greater than 50 µM with Cortical neurone [1], 36.5 µM in the test on Cortical neurone [8] and greater than 100 µM in test [13]. In addition, the inhibition entry in the test on Cortical neurone [3] was “inactive”. For the same molecule, the inhibition entry in the test with Cortical neurone [15] is “Active”. Moreover, the Activity in the test on Cortical neurone [4] came out at 31.45%; in test [7], 0.06 mMequiv; in test [9], 86.85%; in the test on Cortical neurone [12], 16.95%. Moreover, in the test with Cortical neurone [10], the result was Active. Moreover, the 50% inhibitory concentration (IC50) on Cytochrome P450 3A4 worked out at 23.5 µM.
As to `CCOC(=O)/C=C/c1cc(O)c(O)cc1-c1cc2ccccc2o1`, the EC50 in the test on Cortical neurone [1] is 46.1 µM; in the test on Cortical neurone [8], greater than 50 µM; in test [13] it was greater than 100 µM. The outcome with Mus musculus [2], in the test on Cortical neurone [10], in the test with Cortical neurone [11] and in the test on Mus musculus [14] was Active. In addition, the inhibition entry in the test on Cortical neurone [3] was “inactive”. Also, the Activity with Cortical neurone [4] worked out at 21%; in test [7] it was 0.01 mMequiv; in test [9], 49.61%; with Cortical neurone [12], 25.45%. For the same molecule, the inhibition entry with Cortical neurone [5] and in the test on Cortical neurone [6] was “Active” in each case. For the same molecule, the IC50 against Cytochrome P450 3A4 came to 11.2 µM.
Consider `CCOC(=O)/C=C/c1cc(O)c2oc(-c3cc(O)c(O)c(O)c3)cc2c1`, for which the results for the EC50 (in the test with Cortical neurone [1]; with Cortical neurone [8]; in [13]) were 33 µM, 53 µM and 56.6 µM, respectively. For the same molecule, the outcome in the test with Mus musculus [2], with Cortical neurone [10], in the test on Cortical neurone [11] and in the test on Mus musculus [14] was Active. Also, in the test on Cortical neurone [3], the inhibition entry is “inactive”. Also, the Activity in the test on Cortical neurone [4] was determined as 24.48%; in test [7], 0.94 mMequiv; in test [9], 40.35%; in the test with Cortical neurone [12], 21.18%. Besides, the inhibition entry in the test on Cortical neurone [5] and in the test on Cortical neurone [6] was “Active” in each case. On Cytochrome P450 3A4, this molecule returned an IC50 of 21.7 µM.

For orientation: EC50 means the concentration giving half of the maximal effect. In general, IC50 refers to the midpoint of a concentration-inhibition curve.
